High-throughput results deposited in PubChem BioAssay by several laboratories.
procasp7 counter: counter-screen for procaspase-3 activators: activators of human procaspase-7; P55210; recombinant procaspase-7, Ac-DEVD-pNA absorbance 405 nm; D23A/D198A/D206A triple mutant, cannot self-cleave; scale: DMSO 0, 5 µM enzyme 100; activation, % at 8.5 µM; actives 0.093% (n = 330,000); AID 463210;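 active means percent activation above the screen-wide mean plus 3 SD, cut at about 25% in these data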
Target sequence (P55210 whole entry D23A/D198A/D206A): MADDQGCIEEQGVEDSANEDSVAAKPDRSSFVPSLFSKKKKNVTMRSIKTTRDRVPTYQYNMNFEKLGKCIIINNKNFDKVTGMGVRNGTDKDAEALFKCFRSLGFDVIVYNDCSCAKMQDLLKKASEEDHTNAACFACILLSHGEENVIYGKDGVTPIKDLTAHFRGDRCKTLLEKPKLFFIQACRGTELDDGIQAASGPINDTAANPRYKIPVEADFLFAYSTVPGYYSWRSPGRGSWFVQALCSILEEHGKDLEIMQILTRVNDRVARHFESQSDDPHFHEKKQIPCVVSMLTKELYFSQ
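Test system: Procaspase-7 triple mutant (PC-7 D3A). Also added: Ac-DEVD-pNA substrate, 400 µM as added. Schedule: 1 h enzyme–compound preincubation and 2 h substrate reaction, both 25 °C. Signal: p-Nitroaniline absorbance at 405 nm, read at 0 and 120 min. Control set: low DMSO alone, high DMSO plus 5 µM PC-7.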
proCasp3 act: procaspase-3 (human) activation | AID 463141 | actives 0.11% (n = 330,000) | recombinant procaspase-3 D3A, Ac-DEVD-pNA absorbance 405 nm | P42574 | activation, % at 8.5 µM;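 active means activation above the mean of all tested compounds plus 3 SD, cut at about 21% in these data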;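 further: 0% = DMSO alone and 100% = DMSO wells spiked with extra 5 µM PC-3 D3A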
Target sequence (P42574 whole entry D9A/D28A/D175A): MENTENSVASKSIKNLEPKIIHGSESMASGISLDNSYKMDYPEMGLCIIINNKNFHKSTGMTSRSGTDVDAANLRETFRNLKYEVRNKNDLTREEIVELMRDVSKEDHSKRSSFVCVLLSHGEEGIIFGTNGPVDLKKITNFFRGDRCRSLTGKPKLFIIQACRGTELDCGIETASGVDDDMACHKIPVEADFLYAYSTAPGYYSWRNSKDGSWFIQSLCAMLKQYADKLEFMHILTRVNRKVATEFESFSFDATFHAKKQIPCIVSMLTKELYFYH
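assay system = Procaspase-3 D3A mutant | signal = absorbance at 405 nm, 0 and 120 min | times = 1 h preincubation plus 2 h reaction at 25 °C | repeats = single replicate | read-out = % activation between DMSO and enzyme-spiked controls | medium = Zinc-free HEPES saline buffer with Triton X-100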
aDG glyco up: alpha-DG glycosylation activation; actives 0.22% (n = 360,000); activation, % at 10 µM; AID 624168; Pro5-aDG cells, alpha-DG glycosylation AlphaScreen (IIH6); 0% Pro5, 100% B10-LARGE cell signal;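 active means activation of at least 8% versus controls, or a plate z-score of at least 8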;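 further: Pro5 are CHO cells carrying HIG-tagged alpha-DG that lacks glycosylation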
MPTP inh: permeability transition pore inhibition. isolated mouse mitochondria, Ca2+ swelling absorbance, 30 min. inhibition, % at 10 µM. actives 1.4% (n = 360,000);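 active means inhibition of 50% or more, scaled per plate between neutral and stimulator controls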;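 further: 0% = DMSO wells given calcium and 100% = 1 mM EGTA wells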
NR3A LBD binder: NR3A (human) ligand-binding domain modulation | NR3A LBD differential scanning fluorimetry, Tm shift; 0% = protein alone, 100% = glycine-bound protein | Tm shift relative to glycine control, % at 25 µM | actives 2.5% (n = 340,000) | AID 1259313;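 active means melting temperature shift of at least 10% of the positive control shift, at one fixed dose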
Starred values were filed as active, the others as inactive. An excerpt weighted towards active compounds, which were near 3.7% of everything screened.

`Cc1ccc(NC(=O)CN2C(=O)NC(Cc3c[nH]c4ccccc34)C2=O)cc1S(=O)(=O)N1CCCCC1` (stereo unspecified) gave procasp7 counter 4, proCasp3 act -5, aDG glyco up 0, MPTP inh -4 and NR3A LBD binder 12*.
Screening CCN(C(=O)COC(=O)CCS(=O)(=O)c1ccccc1)c1c(N)n(Cc2ccccc2)c(=O)[nH]c1=O returned aDG glyco up 0, MPTP inh -3 and NR3A LBD binder 17*.
CCOC(=O)c1ccc(NC(=O)CSc2nnc(NC(=O)c3ccc(S(=O)(=O)N4CCOCC4)cc3)s2)cc1 was read as procasp7 counter 8, proCasp3 act 4, aDG glyco up 0, MPTP inh 5 and NR3A LBD binder 37*.
For COc1cc(/C=C2/C(=O)ON=C2C)cc(Cl)c1O the results were procasp7 counter 1, proCasp3 act -3, aDG glyco up 0, MPTP inh 1 and NR3A LBD binder 26*.
Screening O=C(CN1CCN(Cc2ccccc2Cl)CC1)N/N=C/c1ccccn1 returned procasp7 counter 2, proCasp3 act 0, aDG glyco up 0, MPTP inh 3 and NR3A LBD binder -2.
For CSc1nc2ccc(NC(=O)c3ccc(F)c(F)c3)cc2s1 the results were procasp7 counter -1, proCasp3 act -4, aDG glyco up 0, MPTP inh 0 and NR3A LBD binder 28*.
`CCC(=O)Nc1ccc(Cl)c(NC(=S)NC(=O)c2cc3ccccc3o2)c1` gave procasp7 counter -8, proCasp3 act 8, aDG glyco up 0, MPTP inh 4 and NR3A LBD binder 25*.
`O=C(COC(=O)C12CC3CC(CC(O)(C3)C1)C2)Nc1ccc(Br)cc1F` gave procasp7 counter -4, proCasp3 act 3, aDG glyco up 0, MPTP inh -1 and NR3A LBD binder 0.
Screening COCCCN1C(=O)C(CC(=O)NC2CCCCC2)CC(C(=O)N(C)C)=C1C (stereo unspecified) returned aDG glyco up 0 and MPTP inh 0.
Cc1cc(C)n(CC(=O)Nc2ccc3c(c2)OCO3)c(=O)c1C#N was read as procasp7 counter 14, proCasp3 act 1, aDG glyco up 0, MPTP inh 0 and NR3A LBD binder 1.
Cc1nc(NC(=O)c2ccco2)sc1C(=O)Nc1ccc(Br)cc1 was read as procasp7 counter 0, proCasp3 act -2, aDG glyco up 1, MPTP inh 0 and NR3A LBD binder 15*.
`O=C(C[C@H]1C(=O)N(Cc2ccccc2)C[C@@H]1c1ccc(Br)cc1)Nc1ccc(Br)cc1` gave aDG glyco up 0 and MPTP inh 0.
`Oc1c(/C=N/Nc2cccc3cccnc23)ccc2ccccc12` gave procasp7 counter -7, proCasp3 act 2, aDG glyco up 0, MPTP inh 2 and NR3A LBD binder 32*.
COC(=O)[C@@]12C[C@@H](CC(=O)NCc3ccc(OC)c(OC)c3)C(=O)N(Cc3ccccc3)C1=CCC(C)(C)C2 was read as aDG glyco up 0 and MPTP inh -1.
`CCC(C)c1ccc(NC(=O)C2CC3CCC2C3)cc1` (stereo unspecified) gave procasp7 counter -2, proCasp3 act 8, aDG glyco up 0, MPTP inh 33 and NR3A LBD binder -1.
`COC(=O)[C@H](CC(C)C)NC(=O)Cn1cnc2c(OCc3ccccc3)ncnc21` gave procasp7 counter -6, proCasp3 act 5, aDG glyco up 0, MPTP inh 0 and NR3A LBD binder 97*.
Screening O=C(NCc1ccccc1F)Nc1nnc([C@H]2C[C@H](O)[C@@H](CO)O2)s1 returned aDG glyco up 0 and MPTP inh -2.
Screening CC(=O)c1sc2nc(-c3ccc(C)cc3)c3c(c2c1N)CCCC3 returned procasp7 counter -41, proCasp3 act -33, aDG glyco up 0, MPTP inh 4 and NR3A LBD binder 10*.
Screening COc1ccc(S(=O)(=O)N2CCC3CC2c2c(-c4ccc(C(F)(F)F)cc4)cccc23)cc1 (stereo unspecified) returned aDG glyco up 0 and MPTP inh 0.
O=C1C2C3C=CC(CC3)C2C(=O)N1/N=C/c1ccc(O)c(O)c1 (stereo unspecified) was read as procasp7 counter 5, proCasp3 act 13, aDG glyco up 0, MPTP inh 2 and NR3A LBD binder 1.
For COc1ccc(N=Nc2cnc(C)nc2-c2ccccc2)cc1 the results were procasp7 counter 2, proCasp3 act -3, aDG glyco up 0, MPTP inh 3 and NR3A LBD binder 4.
Screening COc1ccc(Cl)cc1NC(=O)CSc1nnc(C)c(=O)n1N returned procasp7 counter 2, proCasp3 act 5, aDG glyco up 0, MPTP inh -2 and NR3A LBD binder 13*.
For CCOC(=O)C1=CCN(S(=O)(=O)c2ccccc2Cl)C1c1ccccc1 (stereo unspecified) the results were aDG glyco up 0 and MPTP inh 0.
Screening O=C(Nc1ccccc1C(F)(F)F)c1cc(-c2cccc(O)c2)on1 returned procasp7 counter 1, proCasp3 act 2, aDG glyco up 0, MPTP inh 8 and NR3A LBD binder 0.
Screening CCCCNc1c(-c2cccc(-c3cc(C(C)=O)cs3)c2)nc2ccc(C)cn12 returned procasp7 counter -6, proCasp3 act 1, aDG glyco up 1, MPTP inh 11 and NR3A LBD binder -11.
Cc1ccc(-c2nnn3c2nc(NC(C)C)c2ccccc23)cc1 was read as procasp7 counter 9, proCasp3 act 13, aDG glyco up 0, MPTP inh 2 and NR3A LBD binder 23*.
Cc1cc(F)ccc1-c1cc(C(=O)NC2CCCCC2)[nH]n1 was read as aDG glyco up 0 and MPTP inh 0.
Screening CC(C)(C)OC(=O)N1CCC[C@@H]1C(=O)NCc1ccccc1Cl returned aDG glyco up 2 and MPTP inh -1.
`CCOC(=O)c1nn(-c2ccc(C)cc2)cc1O` gave procasp7 counter 9, proCasp3 act 2, aDG glyco up 0, MPTP inh 3 and NR3A LBD binder 0.
CN(C)CCN(C(=O)c1ccc2c(c1)OCCO2)c1nc2c(Cl)cccc2s1 was read as procasp7 counter 4, proCasp3 act 4, aDG glyco up 0, MPTP inh 2 and NR3A LBD binder 2.
Screening Clc1ccc(-c2nc3ccc(Br)cn3c2Cc2ccsc2)cc1 returned aDG glyco up 0 and MPTP inh -1.
